TNAP act DEA = activators of human TNAP at intermediate phosphate acceptor. purified TNAP, CDP-star luminescence, 100 mM DEA, 30 min; active compounds read high; scale: 0 levamisole-inhibited, 1 vehicle-only enzyme. activation factor at 20 µM. 64,000 tested, under 10 active. AID 813;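 active = activation factor of at least 2 at 20 µM, relative to controls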
S1P3 ag = agonists of human S1P3 receptor | Q99500 | S1P3 NFAT-BLA reporter cells, agonism, FRET ratio; relative to 1 µM S1P, basal subtracted | activation, % at 4.5 µM | 60,000 compounds, 0.1% hits;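 active = activation above the screen-wide mean plus 3 SD, cut at about 4.5% in these data, passing the limit was not always enough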
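Measure – % activation relative to 1 µM S1P (100%), per plate · System – stable CHO line with human S1P3, Gα16, NFAT-BLA reporter · Timing – cells plated overnight, compound 4 h 37 °C, substrate 2 h RT · Technique – fluorescent BLA substrate, ex 405 nm, em 460/535 nm ratio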
M1 antagonist = blocks the rat M1 muscarinic receptor response to acetylcholine; CHO-M1 cells, Fluo-4 calcium, ACh EC80 antagonist mode; active compounds read low; B-score at 10 µM; 64,000 compounds, 3.4% hits; AID 628;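 active = calcium fluorescence response, raw or row-and-column corrected B-score, differing from the plate sample mean either way at a set confidence level, mostly lower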
Target sequence (P08482 whole entry, looked up): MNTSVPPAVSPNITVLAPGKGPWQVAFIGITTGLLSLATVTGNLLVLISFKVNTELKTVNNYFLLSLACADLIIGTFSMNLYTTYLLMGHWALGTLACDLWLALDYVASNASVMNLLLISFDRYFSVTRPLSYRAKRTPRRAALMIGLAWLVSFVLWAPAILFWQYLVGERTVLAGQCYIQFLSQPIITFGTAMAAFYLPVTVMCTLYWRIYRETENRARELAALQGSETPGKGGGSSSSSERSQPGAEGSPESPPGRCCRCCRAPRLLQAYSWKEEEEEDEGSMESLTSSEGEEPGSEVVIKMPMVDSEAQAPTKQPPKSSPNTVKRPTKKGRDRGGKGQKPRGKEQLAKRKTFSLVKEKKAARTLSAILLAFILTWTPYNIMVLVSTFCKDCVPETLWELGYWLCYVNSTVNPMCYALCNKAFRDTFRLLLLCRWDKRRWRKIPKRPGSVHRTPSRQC
M1 agonist = agonists of M1 muscarinic receptor; 64,000 compounds, 3% hits; CHO-M1 cells, Fluo-4 calcium fluorescence, agonist mode; active compounds read high; B-score at 10 µM;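 active = fluorescence rise, raw or as B-score row- and column-corrected plate score, outside the 99.7% band of its plate's samples, either direction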
D1 mod = allosterically modulates the human D1 dopamine receptor; B-score at 10 µM; HEK293 D1, CRE-luciferase, dopamine EC30 potentiation; actives deviate in either direction; 58,000 compounds, 5.9% hits;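 active = luminescence count or its row- and column-corrected plate score outside the 99.7% band of the plate's sample wells, on either side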
S1P1 ag pot = S1P1 (human) agonism or agonism potentiation | P21453 | S1P1 CRE-bla cells, forskolin, beta-lactamase FRET, potentiator mode; S1P1 agonist co-added at EC20, 2 nM; 100% = saturating reference agonist, 0% = basal | 56,000 compounds, 0.57% hits | AID 449 | activation, % at 9.5 µM;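 active = activation above a cutoff set at the mean activation of all tested compounds plus 3 SD, cut at about 54% in these data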;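 note: forskolin at 4 µM as EC80 and the EC20 agonist is SEW2871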
D1 mod confirm = confirmation of human D1 dopamine receptor allosteric modulators; shares compounds with D1 mod; HEK293 D1 CRE-luciferase, dopamine EC30 potentiation; active compounds read high; luminescence at 10 µM; 2,200 compounds, 88% hits; AID 642;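 active = luminescence in either of two replicates above the same-plate mean plus 3 SD of the low-dose dopamine control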
D1 ag no DA = secondary test of D1 modulators: activity without dopamine | 1,900 compounds, 0.8% hits | shares compounds with D1 mod | luminescence at 10 µM | HEK293 D1 CRE-luciferase, luminescence, no dopamine; active compounds read high | AID 646; in the data active = luminescence above about 3900
Isoprot counter = alters isoproterenol CRE-luciferase response in HEK293 cells | shares compounds with D1 mod | HEK293 D1 CRE-luciferase, isoproterenol EC30 counter-screen; active compounds read high | luminescence at 10 µM | 2,200 compounds, 63% hits | AID 647;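 active = luminescence in either replicate above plate mean of wells with a partly effective reference agonist dose plus 3 SD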;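 note: isoproterenol raises cAMP through native beta-adrenoceptor Gs so signal bypasses D1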
Of the large screens only hits and unclear results are named; the others gave an inactive call (follow-up assays come after a bar, where shown). In the library only some 11% were active in any assay of this set; here they are far more common.

CCOC(=O)N1CCN(C(=O)c2ccc(Cl)c(S(=O)(=O)Nc3ccccc3)c2)CC1	D1 mod 6.13 | D1 mod confirm 15076 | D1 ag no DA inactive | Isoprot counter inactive
COc1ccc(-c2noc(CCCC(=O)NCCc3ccccc3)n2)cc1OC	none
CC(C)CCn1c(SCc2ccc(Cl)cc2)nc2c1c(=O)[nH]c(=O)n2C	D1 mod 14 | D1 mod confirm 13248 | Isoprot counter 4960
Nc1c(N2CCCCC2)c(=O)[nH]c(=O)n1-c1ccccc1	none
O=C(Nc1cc(C(F)(F)F)ccc1N1CCCC1)c1cccnc1	none
CSC1=NCCN1C(=O)Cc1cccs1	D1 mod 9.8 | D1 mod confirm 7652 | D1 ag no DA inactive | Isoprot counter inactive
COc1ccc(C2c3c(-c4cc(Cl)c(C)cc4O)n[nH]c3C(=O)N2Cc2cccnc2)cc1OC (stereo not given)	D1 mod 4.3 | D1 mod confirm 9304 | Isoprot counter 4244
CC(NC(=O)c1ccc(S(=O)(=O)N(C)C)cc1)c1ccccc1 (stereo not given)	none (no result: S1P1 ag pot)
O=S(=O)(Nc1cc(Cl)ccc1N1CCCCC1)c1cccs1	D1 mod 28.6 | D1 mod confirm 7016 | D1 ag no DA inactive | Isoprot counter inactive
COc1c(S(=O)(=O)N2CCCCC2)ccc2c(S(=O)(=O)N3CCCCC3)cccc12	none (no result: S1P1 ag pot)
O=C(Cn1cc2c(n1)CCCCC2)NCc1ccccn1	none (no result: D1 mod)
CCOC(=O)C1CCCN(C2CC(=O)N(c3ccc(C)c(C)c3)C2=O)C1 (stereo not given)	none (no result: S1P1 ag pot)
COc1ccc(-n2cnnc2SCc2csc(-c3ccccc3)n2)cc1	none
CC1(C)Cc2c(C#N)c(NCCCO)nc(-c3ccccc3)c2CO1	D1 mod 5.8 | D1 mod confirm 11280 | D1 ag no DA inactive | Isoprot counter 3636
Cn1c(=O)c2c(-c3ccccc3)n3c4ccccc4ncc3c2n(C)c1=O	none (no result: S1P1 ag pot)
CC(=O)N=c1sc2nc3ccccc3nc2n1N(C(C)=O)C(C)=O	D1 mod 2.79 | D1 mod confirm 8388 | D1 ag no DA inactive | Isoprot counter inactive
Cc1ccnc(NC(=O)COc2ccc3oc4c(c3c2)CCCC4)c1	none (no result: TNAP act DEA, S1P1 ag pot)
COc1ccc(-n2nc(C(=O)N3CCC(C#N)CC3)c3c4ccccc4n(C)c3c2=O)cc1	none
COC(=O)c1ccccc1NC(=O)c1ccco1	D1 mod 4.4 | D1 mod confirm 11880 | D1 ag no DA inactive | Isoprot counter 3404
COC(=O)c1c(NC(=O)Cc2cccs2)sc(C(=O)N2CCCCC2)c1C	D1 mod 7.3 | D1 mod confirm 25076 | D1 ag no DA inactive | Isoprot counter 7580
Cc1cc2oc(=O)cc(CN3CCCCC3C)c2c(C)c1Cl (stereo not given)	none
Cc1ccc(CN(c2ccc(C(=O)N3CCCC3)cc2)S(C)(=O)=O)cc1	none
CCOC(=O)/C(C(N)=NC(C)C)=C(\O)c1ccccc1	none
CCN1CCN(c2nc3ccccc3nc2C(C#N)C(=O)OCc2ccccc2)CC1 (stereo not given)	none
O=c1c(/C=N/O)c(Nc2ccccc2)nc2ccccn12	D1 mod 4.2 | D1 mod confirm 9580 | D1 ag no DA inactive | Isoprot counter 3320
CC(C)C1Cc2c(C#N)c(N)sc(=S)c2CO1 (stereo not given)	D1 mod 10.5 | D1 mod confirm 21832 | D1 ag no DA inactive | Isoprot counter 4256
CCOC(=O)c1[nH]c2ccc(OC)cc2c1NC(C)=O	none
CCOC(=O)c1ccc(Oc2nc(NC)nc(OC)n2)cc1	M1 antagonist 2.7, D1 mod 3.76 (no result: S1P3 ag, S1P1 ag pot) | D1 mod confirm 9704 | D1 ag no DA inactive | Isoprot counter 3236
CCCC(=O)Nc1cc2c(cc1C(=O)c1ccccc1)OCCO2	D1 mod 6.3 | D1 mod confirm 13204 | D1 ag no DA inactive | Isoprot counter 3708
COc1ccc(S(=O)(=O)N2CCN(C3CCCCCCC3)CC2)cc1	none
COc1ccc(C(c2sc3ncnn3c2O)N2CCN(c3ccccc3F)CC2)cc1OC (stereo not given)	D1 mod 4.77 | D1 mod confirm 14444 | D1 ag no DA inactive | Isoprot counter 3908
COc1ccc(-c2nc(CSCC(=O)N3CCC(C(N)=O)CC3)c(C)o2)cc1OC	none
Cn1c2c(c3ccccc31)CC/C2=N\O	D1 mod 4.7 | D1 mod confirm 8132 | D1 ag no DA inactive | Isoprot counter inactive
C=CCn1c(SCCCC)nc(O)cc1=O	D1 mod 3.64 | D1 mod confirm inactive | D1 ag no DA inactive | Isoprot counter inactive
Cn1c(SCC(=O)Nc2cc(=O)n(C)c(=O)n2C)nnc1C12CC3CC(CC(C3)C1)C2	none (no result: D1 mod)
NC(=O)c1oc2ccc(Cl)cc2c1NC(=O)CN1CCOCC1	none
CCOC(=O)c1ccccc1NC(=O)c1ccc(NS(C)(=O)=O)cc1	D1 mod 19.2 (no result: S1P1 ag pot) | D1 mod confirm 19196 | D1 ag no DA inactive | Isoprot counter 4308
COc1cccc(-c2cc(C(F)(F)F)n3nc(N)nc3n2)c1	D1 mod 7.26 | D1 mod confirm 15000 | D1 ag no DA inactive | Isoprot counter 6680
CC(C)(C)Sc1nc(O)cc(=O)[nH]1	D1 mod 2.1 | D1 mod confirm inactive | D1 ag no DA inactive | Isoprot counter inactive
CCOC(=O)c1c(N)sc2c1CCCC2	D1 mod 5.18 | D1 mod confirm 15712 | D1 ag no DA inactive | Isoprot counter 3320
Cn1c(=O)c2c(-c3ccc(C(C)(C)C)cc3)n(N3CCOCC3)cc2n(C)c1=O	D1 mod 3.8 | D1 mod confirm 9948 | D1 ag no DA inactive | Isoprot counter inactive
COc1ccc(-c2noc(COc3ccccc3OC)n2)cc1OC	D1 mod 11 | D1 mod confirm 17132 | D1 ag no DA inactive | Isoprot counter 6484
CCN1C(=O)N(C)C(N(O)C(=O)NC)C1(C)C (stereo not given)	none
CCOC(=O)CN=C1CC(C)(C)CC2=C1Sc1ncnc(N(C)C)c1N2	M1 agonist 8.2, D1 mod 5.43 | D1 mod confirm 10372 | D1 ag no DA inactive | Isoprot counter 4260
COc1ccc(C)cc1NC(=O)CSc1nnc(-c2ccc(OC)c(OC)c2)n1N	D1 mod 22 (no result: S1P3 ag, S1P1 ag pot) | D1 mod confirm 18440 | D1 ag no DA inactive | Isoprot counter 5076
Cc1cc2n(n1)C(c1c[nH]c3ccccc13)Nc1ccccc1-2 (stereo not given)	none

Source: PubChem (several laboratories)
